Measurements collected from several papers.
Compare with care: the assays were run in different laboratories.
Cell line: MV4-11
Read-out: cell growth or viability

CC(C)C[C@H](NC(=O)[C@H](Cc1ccccc1)NC(=O)c1cnccn1)B(O)O
IC50 (ATP luminescence): 3.9 nM

O=C(O)c1ccc(CN2CCC(CN[C@@H]3C[C@H]3c3ccccc3)CC2)cc1
EC50 (resazurin; 96 h): 39.6 nM

CC(C)[C@H](N)C(=O)N1CCC[C@H]1B(O)O
IC50 (ATP luminescence; 5 days): 130 nM

C/C(=N\NC(=O)c1cccc(S(=O)(=O)N2CCN(C)CC2)c1)c1cc(Cl)ccc1O
EC50 (resazurin; 96 h): 886 nM

COC(=O)[C@H](C)Nc1ccnc(Nc2cccc(-c3cccnc3)c2)n1
EC50 (ATP luminescence; 72 h): > 8000 nM

NNCCc1ccccc1
EC50 (resazurin; 96 h): > 2000 nM

Cc1ccc(NC(=O)NCc2ccc3c(c2)CN(C2CCC(=O)NC2=O)C3=O)cc1Cl (stereo not shown)
EC50 (ATP luminescence): 0.026 nM

CC(C)Nc1ccnc(Nc2ccc(C(N)=O)cc2)n1
EC50 (ATP luminescence; 72 h): 2530 nM

Nc1nc(Nc2ccc3c(c2)CC[C@@H](N2CCCC2)CC3)nn1-c1cc2c(nn1)-c1ccccc1CCC2
IC50 (trypan blue; 72 h): 247 nM

CC(C)Nc1ccnc(Nc2cccc(-c3ccccn3)c2)n1
EC50 (ATP luminescence; 72 h): 4820 nM

N[C@@H](CC(=O)N1CCN(C(c2ccc(F)cc2)c2ccc(F)cc2)CC1)C(=O)N1Cc2ccccc2C1
IC50 (ATP luminescence; 24 h): 1480 nM

c1cncc(Nc2nccc(NC3CCCCC3)n2)c1
EC50 (ATP luminescence; 72 h): > 7000 nM

Cc1ncsc1-c1ccc(CNC(=O)[C@@H]2C[C@H](O)CN2C(=O)[C@@H](NC(=O)C2(F)CC2)C(C)(C)C)c(OCCc2ccc(CN3CCN(c4cc(-c5ccccc5O)nnc4N)CC3)cc2)c1
IC50 (ATP luminescence; 7 days): 1700 nM

CN1CCN(C(=O)[C@H](CCCN[C@@H]2C[C@H]2c2ccc(F)cc2)NC(=O)c2ccc(-n3ccnn3)cc2)CC1
EC50 (resazurin; 96 h): 4.2 nM

CCNc1ccnc(Nc2cccc(-c3cccnc3)c2)n1
EC50 (ATP luminescence; 72 h): 35 nM

Cc1cc2c(cc1N1C(=O)c3cccc4c(CCCO)ccc(c34)C1=O)n(C)c(=O)n2C (racemic)
GI50 (resazurin): 2630 nM
